≈ marks a conversion by molar mass, not a printed value.
Columns and labels:
[1] = Compound was evaluated for its relative half life of hydrolysis to meropenem by partially purified porcine renal dihydropeptidase-I (DHP-I); assay type: functional; settings: Sus scrofa
Enterobacter cloacae [2] = experiment: Compound was evaluated for its antibacterial activity against Enterobacter cloacae P99; assay type: functional
Escherichia coli [3] = experiment: Compound was evaluated for its antibacterial activity against Escherichia coli CCARM 1116 MDR; assay type: functional
Escherichia coli [4] = experiment: Compound was evaluated for its antibacterial activity against Escherichia coli CCARM 1117 MDR; assay type: functional
Escherichia coli [5] = experiment: Compound was evaluated for its antibacterial activity against Escherichia coli DC 0; assay type: functional
Escherichia coli [6] = experiment: Compound was evaluated for its antibacterial activity against Escherichia coli DC 2; assay type: functional
Escherichia coli [7] = experiment: Compound was evaluated for its antibacterial activity against Escherichia coli TEM; assay type: functional
Escherichia coli [8] = experiment: Antibacterial activity against Escherichia coli 078; assay type: functional
Summary of the method: (§1)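 MIC was determined by agar dilution on Mueller–Hinton medium.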

Escherichia coli [9] = experiment: Antibacterial activity against Escherichia coli 1507E; assay type: functional; summary of the method: as §1
Escherichia coli [10] = experiment: Compound was evaluated for its antibacterial activity against Escherichia coli 0157:H7; assay type: functional
Escherichia coli [11] = experiment: Compound was evaluated for its antibacterial activity against Escherichia coli ATCC 25922; assay type: functional
Escherichia coli [12] = experiment: Compound was evaluated for its antibacterial activity against Escherichia coli CCARM 1108 MDR; assay type: functional
Escherichia coli [13] = experiment: Compound was evaluated for its antibacterial activity against Escherichia coli CCARM 1109 MDR; assay type: functional
Escherichia coli [14] = experiment: Compound was evaluated for its antibacterial activity against Escherichia coli CCARM 1111 MDR; assay type: functional
Escherichia coli [15] = experiment: Compound was evaluated for its antibacterial activity against Escherichia coli CCARM 1112 MDR; assay type: functional
Escherichia coli [16] = experiment: Compound was evaluated for its antibacterial activity against Escherichia coli CCARM 1113 MDR; assay type: functional
Escherichia coli [17] = experiment: Compound was evaluated for its antibacterial activity against Escherichia coli CCARM 1114 MDR; assay type: functional
Escherichia coli [18] = experiment: Compound was evaluated for its antibacterial activity against Escherichia coli CCARM 1115 MDR; assay type: functional
Enterobacter cloacae [19] = experiment: Antibacterial activity against Enterobacter cloacae 1321E; assay type: functional; summary of the method: as §1
Klebsiella pneumoniae [20] = experiment: Compound was evaluated for its antibacterial activity against Klebsiella pneumoniae 9 ESBL; assay type: functional
Klebsiella oxytoca = experiment: Compound was evaluated for its antibacterial activity against Klebsiella oxytoca 1082E; assay type: functional
Klebsiella pneumoniae [21] = experiment: Compound was evaluated for its antibacterial activity against Klebsiella pneumoniae 1 ESBL; assay type: functional
Klebsiella pneumoniae [22] = experiment: Compound was evaluated for its antibacterial activity against Klebsiella pneumoniae 10 ESBL; assay type: functional
Klebsiella pneumoniae [23] = experiment: Compound was evaluated for its antibacterial activity against Klebsiella pneumoniae 3 ESBL; assay type: functional
Klebsiella pneumoniae [24] = experiment: Compound was evaluated for its antibacterial activity against Klebsiella pneumoniae 4 ESBL; assay type: functional
Klebsiella pneumoniae [25] = experiment: Compound was evaluated for its antibacterial activity against Klebsiella pneumoniae 5 ESBL; assay type: functional
Klebsiella aerogenes = experiment: Antibacterial activity against Klebsiella aerogenes 1522E; assay type: functional; summary of the method: as §1
Pseudomonas aeruginosa [26] = experiment: Compound was evaluated for its antibacterial activity against Pseudomonas aeruginosa 1 MDR; assay type: functional
Pseudomonas aeruginosa [27] = experiment: Compound was evaluated for its antibacterial activity against Pseudomonas aeruginosa 2 MDR; assay type: functional
Pseudomonas aeruginosa [28] = experiment: Compound was evaluated for its antibacterial activity against Pseudomonas aeruginosa ATCC 27853; assay type: functional
Pseudomonas aeruginosa [29] = experiment: Antibacterial activity against Pseudomonas aeruginosa 1771M; assay type: functional; summary of the method: as §1
Pseudomonas aeruginosa [30] = experiment: Antibacterial activity against Pseudomonas aeruginosa 9027; assay type: functional; summary of the method: as §1
Shigella sonnei = experiment: Compound was evaluated for its antibacterial activity against Shigella sonnei ATCC 9290; assay type: functional
Salmonella enteritidis [31] = experiment: Compound was evaluated for its antibacterial activity against […] enteritidis; assay type: functional, Salmonella enterica subsp. enterica serovar Enteritidis; settings: Salmonella enterica
Salmonella enteritidis [32] = experiment: Compound was evaluated for its antibacterial activity against […] enteritidis 1; assay type: functional, Salmonella enterica subsp. enterica serovar Enteritidis; settings: Salmonella enterica
Salmonella enteritidis [33] = experiment: Compound was evaluated for its antibacterial activity against […] enteritidis 2; assay type: functional, Salmonella enterica subsp. enterica serovar Enteritidis; settings: Salmonella enterica
Salmonella enteritidis [34] = experiment: Compound was evaluated for its antibacterial activity against […] enteritidis 3; assay type: functional, Salmonella enterica subsp. enterica serovar Enteritidis; settings: Salmonella enterica
Salmonella typhimurium [35] = experiment: Antibacterial activity against Salmonella Typhimurium; assay type: functional, Salmonella enterica subsp. enterica serovar Typhimurium; settings: Salmonella enterica; summary of the method: as §1
Salmonella typhimurium [36] = experiment: Compound was evaluated for its antibacterial activity against Salmonella Typhimurium; assay type: functional, Salmonella enterica subsp. enterica serovar Typhimurium; settings: Salmonella enterica
Salmonella typhimurium [37] = experiment: Compound was evaluated for its antibacterial activity against Salmonella Typhimurium 1; assay type: functional, Salmonella enterica subsp. enterica serovar Typhimurium; settings: Salmonella enterica
Salmonella typhimurium [38] = experiment: Compound was evaluated for its antibacterial activity against Salmonella Typhimurium 2; assay type: functional, Salmonella enterica subsp. enterica serovar Typhimurium; settings: Salmonella enterica
Shigella flexneri = experiment: Compound was evaluated for its antibacterial activity against Shigella flexneri ATCC 9199; assay type: functional
Streptococcus pyogenes = experiment: Antibacterial activity against Streptococcus pyogenes 308A; assay type: functional
Staphylococcus aureus [39] = experiment: Antibacterial activity against Staphylococcus aureus 285; assay type: functional
Staphylococcus aureus [40] = experiment: Antibacterial activity against Staphylococcus aureus 503; assay type: functional
Staphylococcus aureus [41] = experiment: Antibacterial activity against Staphylococcus aureus SG 511; assay type: functional
Escherichia coli [42] = experiment: Compound was evaluated for its antibacterial activity against Escherichia coli CCARM 1110 MDR; assay type: functional
Klebsiella pneumoniae [43] = experiment: Compound was evaluated for its antibacterial activity against Klebsiella pneumoniae 2 ESBL; assay type: functional
Klebsiella pneumoniae [44] = experiment: Compound was evaluated for its antibacterial activity against Klebsiella pneumoniae 6 ESBL; assay type: functional
Pseudomonas aeruginosa [45] = experiment: Compound was evaluated for its antibacterial activity against Pseudomonas aeruginosa 3 MDR; assay type: functional
Pseudomonas aeruginosa [46] = experiment: Antibacterial activity against Pseudomonas aeruginosa 1592E
Klebsiella pneumoniae [47] = experiment: Compound was evaluated for its antibacterial activity against Klebsiella pneumoniae
Klebsiella pneumoniae [48] = experiment: as above; remark: listed apart in the source

## C[C@@H](O)[C@H]1C(=O)N2C(C(=O)O)=C(S[C@@H]3CN[C@H](C(=O)N(C)C)C3)[C@H](C)[C@H]12 [MEROPENEM]
[1]
  relative t1/2 (DHP-I hydrolysis vs meropenem): 1
Enterobacter cloacae [2]
  MIC: 0.03 µg/mL (≈ 0.0782 µM)
Escherichia coli [3]
  MIC: 0.03 µg/mL (≈ 0.0782 µM)
Escherichia coli [4]
  MIC: 0.03 µg/mL (≈ 0.0782 µM)
Escherichia coli [5]
  MIC: 0.03 µg/mL (≈ 0.0782 µM)
Escherichia coli [6]
  MIC: 0.03 µg/mL (≈ 0.0782 µM)
Escherichia coli [7]
  MIC: 0.016 µg/mL (≈ 0.0417 µM)
Escherichia coli [8]
  MIC: 0.025 µg/mL (≈ 0.0652 µM)
Escherichia coli [9]
  MIC: 0.025 µg/mL (≈ 0.0652 µM)
Escherichia coli [10]
  MIC: 0.03 µg/mL (≈ 0.0782 µM)
Escherichia coli [11]
  MIC: 0.016 µg/mL (≈ 0.0417 µM)
Escherichia coli [12]
  MIC: 0.03 µg/mL (≈ 0.0782 µM)
Escherichia coli [13]
  MIC: 0.03 µg/mL (≈ 0.0782 µM)
Escherichia coli [14]
  MIC: 0.016 µg/mL (≈ 0.0417 µM)
Escherichia coli [15]
  MIC: 0.016 µg/mL (≈ 0.0417 µM)
Escherichia coli [16]
  MIC: 0.03 µg/mL (≈ 0.0782 µM)
Escherichia coli [17]
  MIC: 0.03 µg/mL (≈ 0.0782 µM)
Escherichia coli [18]
  MIC: 0.016 µg/mL (≈ 0.0417 µM)
Enterobacter cloacae [19]
  MIC: 0.025 µg/mL (≈ 0.0652 µM)
Klebsiella pneumoniae [20]
  MIC: 0.03 µg/mL (≈ 0.0782 µM)
Klebsiella oxytoca
  MIC: 0.06 µg/mL (≈ 0.156 µM)
Klebsiella pneumoniae [21]
  MIC: 0.03 µg/mL (≈ 0.0782 µM)
Klebsiella pneumoniae [22]
  MIC: 0.016 µg/mL (≈ 0.0417 µM)
Klebsiella pneumoniae [23]
  MIC: 0.06 µg/mL (≈ 0.156 µM)
Klebsiella pneumoniae [24]
  MIC: 0.016 µg/mL (≈ 0.0417 µM)
Klebsiella pneumoniae [25]
  MIC: 0.016 µg/mL (≈ 0.0417 µM)
Klebsiella aerogenes
  MIC: 0.049 µg/mL (≈ 0.128 µM)
Pseudomonas aeruginosa [26]
  MIC: 1 µg/mL (≈ 2.61 µM)
Pseudomonas aeruginosa [27]
  MIC: 8 µg/mL (≈ 20.9 µM)
Pseudomonas aeruginosa [28]
  MIC: 0.5 µg/mL (≈ 1.3 µM)
Pseudomonas aeruginosa [29]
  MIC: 0.049 µg/mL (≈ 0.128 µM)
Pseudomonas aeruginosa [30]
  MIC: 0.195 µg/mL (≈ 0.509 µM)
Shigella sonnei
  MIC: 0.03 µg/mL (≈ 0.0782 µM)
Salmonella enteritidis [31]
  MIC: 0.016 µg/mL (≈ 0.0417 µM)
Salmonella enteritidis [32]
  MIC: 0.016 µg/mL (≈ 0.0417 µM)
Salmonella enteritidis [33]
  MIC: 0.016 µg/mL (≈ 0.0417 µM)
Salmonella enteritidis [34]
  MIC: 0.03 µg/mL (≈ 0.0782 µM)
Salmonella typhimurium [35]
  MIC: 0.049 µg/mL (≈ 0.128 µM)
Salmonella typhimurium [36]
  MIC: 0.03 µg/mL (≈ 0.0782 µM)
Salmonella typhimurium [37]
  MIC: 0.03 µg/mL (≈ 0.0782 µM)
Salmonella typhimurium [38]
  MIC: 0.016 µg/mL (≈ 0.0417 µM)
Shigella flexneri
  MIC: 0.03 µg/mL (≈ 0.0782 µM)
Streptococcus pyogenes
  MIC: 0.013 µg/mL (≈ 0.0339 µM)
Staphylococcus aureus [39]
  MIC: 0.195 µg/mL (≈ 0.509 µM)
Staphylococcus aureus [40]
  MIC: 0.098 µg/mL (≈ 0.256 µM)
Staphylococcus aureus [41]
  MIC: 0.195 µg/mL (≈ 0.509 µM)
Escherichia coli [42]
  MIC: 0.016 µg/mL (≈ 0.0417 µM)
Klebsiella pneumoniae [43]
  MIC: 0.03 µg/mL (≈ 0.0782 µM)
Klebsiella pneumoniae [44]
  MIC: 0.03 µg/mL (≈ 0.0782 µM)
Pseudomonas aeruginosa [45]
  MIC: 8 µg/mL (≈ 20.9 µM)
Pseudomonas aeruginosa [46]
  MIC: 0.195 µg/mL (≈ 0.509 µM)
Klebsiella pneumoniae [47]
  MIC: 0.06 µg/mL (≈ 0.156 µM)
Klebsiella pneumoniae [48]
  MIC: 0.06 µg/mL (≈ 0.156 µM)

## C[C@@H](O)[C@H]1C(=O)N2C(C(=O)O)=C(SCCNC=N)C[C@H]12 [IMIPENEM ANHYDROUS]
[1]
  relative t1/2 (DHP-I hydrolysis vs meropenem): 0.17
Escherichia coli [8]
  MIC: 0.195 µg/mL (≈ 0.651 µM)
Escherichia coli [9]
  MIC: 0.195 µg/mL (≈ 0.651 µM)
Enterobacter cloacae [19]
  MIC: 0.195 µg/mL (≈ 0.651 µM)
Klebsiella aerogenes
  MIC: 0.391 µg/mL (≈ 1.31 µM)
Pseudomonas aeruginosa [29]
  MIC: 0.195 µg/mL (≈ 0.651 µM)
Pseudomonas aeruginosa [30]
  MIC: 0.781 µg/mL (≈ 2.61 µM)
Salmonella typhimurium [35]
  MIC: 0.781 µg/mL (≈ 2.61 µM)
Streptococcus pyogenes
  MIC: 0.007 µg/mL (≈ 0.0234 µM)
Staphylococcus aureus [39]
  MIC: 0.025 µg/mL (≈ 0.0835 µM)
Staphylococcus aureus [40]
  MIC: 0.013 µg/mL (≈ 0.0434 µM)
Staphylococcus aureus [41]
  MIC: 0.025 µg/mL (≈ 0.0835 µM)
Pseudomonas aeruginosa [46]
  MIC: 0.781 µg/mL (≈ 2.61 µM)

## CO/N=C1/CCN(C(=O)[C@@H]2C[C@H](SC3=C(C(=O)O)N4C(=O)[C@H]([C@@H](C)O)[C@H]4[C@H]3C)CN2)C1
Escherichia coli [8]
  MIC: 0.049 µg/mL (≈ 0.108 µM)
Escherichia coli [9]
  MIC: 0.049 µg/mL (≈ 0.108 µM)
Enterobacter cloacae [19]
  MIC: 0.049 µg/mL (≈ 0.108 µM)
Klebsiella aerogenes
  MIC: 0.049 µg/mL (≈ 0.108 µM)
Pseudomonas aeruginosa [29]
  MIC: 0.781 µg/mL (≈ 1.73 µM)
Pseudomonas aeruginosa [30]
  MIC: 0.391 µg/mL (≈ 0.864 µM)
Salmonella typhimurium [35]
  MIC: 0.098 µg/mL (≈ 0.217 µM)
Pseudomonas aeruginosa [46]
  MIC: 3.12 µg/mL (≈ 6.91 µM)

## CCOC(=O)C1CN(C(=O)[C@@H]2C[C@H](SC3=C(C(=O)O)N4C(=O)[C@H]([C@@H](C)O)[C@H]4[C@H]3C)CN2)C/C1=N\O (some centres not stated)
[1]
  relative t1/2 (DHP-I hydrolysis vs meropenem): 0.26
Escherichia coli [8]
  MIC: 0.013 µg/mL (≈ 0.0255 µM)
Escherichia coli [9]
  MIC: 0.049 µg/mL (≈ 0.096 µM)
Enterobacter cloacae [19]
  MIC: 0.025 µg/mL (≈ 0.049 µM)
Klebsiella aerogenes
  MIC: 0.049 µg/mL (≈ 0.096 µM)
Pseudomonas aeruginosa [29]
  MIC: 0.391 µg/mL (≈ 0.766 µM)
Pseudomonas aeruginosa [30]
  MIC: 6.25 µg/mL (≈ 12.2 µM)
Salmonella typhimurium [35]
  MIC: 0.049 µg/mL (≈ 0.096 µM)
Streptococcus pyogenes
  MIC: 0.013 µg/mL (≈ 0.0255 µM)
Staphylococcus aureus [39]
  MIC: 0.391 µg/mL (≈ 0.766 µM)
Staphylococcus aureus [40]
  MIC: 0.195 µg/mL (≈ 0.382 µM)
Staphylococcus aureus [41]
  MIC: 0.195 µg/mL (≈ 0.382 µM)
Pseudomonas aeruginosa [46]
  MIC: 3.12 µg/mL (≈ 6.12 µM)

Reference: ChEMBL document CHEMBL1145884, “Synthesis and biological activity of novel 1beta-methylcarbapenems with oxyiminopyrrolidinylamide moiety” (2003)
